This is an account of results in ChEMBL document CHEMBL3797083, “A New Series of Orally Bioavailable Chemokine Receptor 9 (CCR9) Antagonists; Possible Agents for the Treatment of Inflammatory Bowel Disease” (J Med Chem, 2016).

pKi: −log10 of the molar value. Values after ≈ are worked out from the molar mass of the structure shown. Active and inactive are the calls of the source. No cut-off for these calls is given here.

The nature of data set [1]: Solubility of compound at pH 7.4 buffer. In kind it is physicochemical. The essentials:
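Solubility was measured at pH 7.4. Each value is the mean of three replicates.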

The next data set has as its system Liver microsome. In words: Metabolic stability of compound in human liver microsomes assessed as remaining compound at 37 deg C. In kind it is ADME. In short, it runs like this:
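Test compound incubated with human liver microsomes at 37 °C. Loss of parent compound was followed over a 30 min period, and the percentage remaining is reported as the mean of 3 replicates.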

A short description of data set [2]: Metabolic stability of compound in mouse liver microsomes assessed as remaining compound at 37 deg C. It counts as ADME.
The nature of data set [3]: Elimination half life in mouse at 1 mg/kg, iv. In kind it is ADME, organism-based. Particulars: in vivo, read-out: beta t1/2 (converted).
The nature of data set [4]: Clearance in mouse at 1 mg/kg, iv. In kind it is ADME, organism-based. Particulars: in vivo.
A short description of data set [5]: AUC in mouse at 10 mg/kg, po. The conditions noted are these: in vivo. In kind it is ADME, organism-based.
Data set [6] can be described thus: Absolute bioavailability in mouse at 1 mg/kg, iv 10 mg/kg, po. It counts as ADME, organism-based. Particulars: in vivo.
Data set [7] deals with Mus musculus. The experiment in a line: Anticolitis activity in DSS-induced acute colitis C57BL/6 mouse model assessed as reduction in disease activity index at 50 mg/kg, sc bid for 10 days. In kind it is functional. Set-up: scale not given: the % may be the effect or the level left.
Data set [8] addresses T1, C-C chemokine receptor type 9 (Homo sapiens, UniProt P51686).
T1 sequence (P51686 whole entry): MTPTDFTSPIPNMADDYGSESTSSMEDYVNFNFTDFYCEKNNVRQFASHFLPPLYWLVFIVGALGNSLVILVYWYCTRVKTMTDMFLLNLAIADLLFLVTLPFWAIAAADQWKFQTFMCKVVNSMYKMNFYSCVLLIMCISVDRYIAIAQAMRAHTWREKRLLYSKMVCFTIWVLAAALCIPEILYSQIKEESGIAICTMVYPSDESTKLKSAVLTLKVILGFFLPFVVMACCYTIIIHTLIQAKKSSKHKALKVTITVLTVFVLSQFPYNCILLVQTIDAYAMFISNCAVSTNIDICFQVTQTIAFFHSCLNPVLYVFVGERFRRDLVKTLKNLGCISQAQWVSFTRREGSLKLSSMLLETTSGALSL
In words: Antagonist activity at CCR9 receptor in human MOLT4 cells assessed as inhibition of CCL25-induced increase in intracellular calcium level preincubated for 1 hr followed CCL25 addition by FLIPR assay. It counts as functional, cell-based, MOLT-4.

The subject of data set [9] is Mus musculus. The experiment in a line: Anticolitis activity in DSS-induced acute colitis C57BL/6 mouse model assessed as reduction in disease activity index at 10 mg/kg, po bid for 10 days. It counts as functional. The conditions noted are these: C57BL/6, po, 240 h.
For data set [10], the system named is Mus musculus. The experiment in a line: Anticolitis activity in DSS-induced acute colitis C57BL/6 mouse model assessed as reduction in disease activity index at 30 mg/kg, po bid for 10 days. Particulars: C57BL/6, po, 240 h. In kind it is functional.
Data set [11] concerns Mus musculus. The experiment in a line: Anticolitis activity in DSS-induced acute colitis C57BL/6 mouse model assessed as reduction in disease activity index at 100 mg/kg, po bid for 10 days. It counts as functional. The conditions noted are these: C57BL/6, po, 240 h.
Data set [12] deals with Mus musculus. The experiment in a line: Anticolitis activity in DSS-induced chronic colitis C57BL/6 mouse model assessed as reduction in disease activity index at 30 mg/kg, po bid for 30 days. It counts as functional, organism-based.
Data set [13] deals with Mus musculus. The experiment in a line: Anticolitis activity in DSS-induced acute colitis C57BL/6 mouse model assessed as reduction in disease activity index at 3 mg/kg, po bid for 10 days. In kind it is functional. The conditions noted are these: C57BL/6, po, 240 h.
For data set [14], the system named is Mus musculus. In words: Anticolitis activity in DSS-induced acute colitis C57BL/6 mouse model assessed as reduction in disease activity index at 30 mg/kg, sc bid for 10 days. It counts as functional. Particulars: C57BL/6, sc, 240 h.

For orientation: solubility means the dissolved amount per volume that the medium holds. For orientation: clearance means a measure of how efficiently the substance is removed, as volume per time. The term AUC denotes concentration integrated over time. As a reminder, the bioavailability is dose-corrected exposure relative to a reference, in per cent. In data set [1], `Cc1ncccc1N1C(=O)c2c(Cl)ccc(NS(=O)(=O)c3ccc(C(C)(C)C)cc3)c2C1=O` returned a solubility of 81 µM (≈ 39.2 µg/mL). The figures for the Stability (in the data set on Liver microsome; in data set [2]) were 89% and 62%, respectively. Also, the half-life in [3] was 196 min. In [4], this compound came in with a clearance of 2.6 mL/min/kg. In data set [5], this compound returned an AUC of 46800 ng·h/mL. This compound also gave a bioavailability in data set [6] of 73%.
The compound `CC(C)(C)c1ccc(S(=O)(=O)Nc2ccc(Cl)cc2C(=O)c2cc[n+]([O-])cc2)cc1` [VERCIRNON] showed a solubility in data set [1] of 6 µM (≈ 2.67 µg/mL). Besides, the results for the Stability (in the data set on Liver microsome; in data set [2]) were 73% and 9%, respectively. The half-life in [3] was 9.6 min. The same compound registered a clearance in data set [4] of 103 mL/min/kg. Besides, in [5], the AUC is 340 ng·h/mL. In [6], this compound had a bioavailability of 22%. Also, the Activity in the data set with Mus musculus [7] was 17%.
As a reminder, the pKi is −log10 of the Ki, conventionally taken in molar units. Regarding `CC(C)(C)c1ccc(S(=O)(=O)Nc2ccc(Cl)c3c2C(=O)N(c2ccc(F)nc2)C3=O)cc1`, the pKi in data set [8] is 7.72.
In turn, `COc1ccncc1N1C(=O)c2c(Cl)ccc(NS(=O)(=O)c3ccc(C(C)(C)C)cc3)c2C1=O` came in with a solubility in data set [1] of 10 µM (≈ 5 µg/mL). The Stability amounted to 81% with Liver microsome and 60% in data set [2]. In addition, the half-life in data set [3] is 61.8 min. This compound registered a clearance in data set [4] of 6.86 mL/min/kg. In data set [5], the AUC was 35600 ng·h/mL. In data set [6], this compound registered a bioavailability of 100%.
As to `CC(C)(C)c1ccc(S(=O)(=O)Nc2cccc3c2C(=O)N(Cc2cccnc2)C3=O)cc1`, the pKi in [8] was 6.21.
For orientation: inhibition in vivo means the relative decrease from the control value, in per cent. As for `CC(C)(C)c1ccc(S(=O)(=O)Nc2ccc(Cl)c3c2C(=O)N(Cc2cccc[n+]2[O-])C3=O)cc1`, in data set [1], the solubility stood at 69 µM (≈ 34.5 µg/mL). Besides, the Stability in the data set on Liver microsome was 81%; in data set [2], 79%. Also, the half-life in [3] is 63 min. For the same compound, in data set [4], the clearance stood at 2.57 mL/min/kg. For the same compound, the AUC in data set [5] stood at 36000 ng·h/mL. The compound further came in with a bioavailability in data set [6] of 56%. Also, the inhibition in vivo at 10 mg/kg in the data set on Mus musculus [9] is 32%. Further, the inhibition in vivo at 30 mg/kg in the data set on Mus musculus [10] was found to be 33%. For the same compound, the inhibition in vivo at 100 mg/kg in the data set on Mus musculus [11] was 51%. Further, the outcome in the data set on Mus musculus [12] was Active.
Consider `COc1ncccc1N1C(=O)c2c(Cl)ccc(NS(=O)(=O)c3ccc(C(C)(C)C)cc3)c2C1=O`, for which the pKi in [8] was 8.52. This compound also yielded a solubility in [1] of 26 µM (≈ 13 µg/mL). Moreover, the Stability with Liver microsome stood at 67%; in [2] it was 64%. The half-life in data set [3] was 322 min. Moreover, the clearance in data set [4] is 1.73 mL/min/kg. Moreover, in data set [5], the AUC was 24000 ng·h/mL. Also, the bioavailability in data set [6] is 25%.
As to `Cc1cccc(N2C(=O)c3c(Cl)ccc(NS(=O)(=O)c4ccc(C(C)(C)C)cc4)c3C2=O)n1`, the concentration in solution in [1] (solubility) came to 27 µM (≈ 13.1 µg/mL). The Stability in the data set on Liver microsome is listed as 61%; in data set [2] it was 42%. Further, the half-life in [3] is 79.2 min. Further, the clearance in data set [4] worked out at 2.34 mL/min/kg. For the same compound, the AUC in [5] stood at 67900 ng·h/mL. The same compound registered a bioavailability in [6] of 95%.
The compound `Cc1c(N2C(=O)c3c(Cl)ccc(NS(=O)(=O)c4ccc(C(C)(C)C)cc4)c3C2=O)ccc[n+]1[O-]` returned a solubility in [1] of 114 µM (≈ 57 µg/mL). Moreover, the values for the Stability (in the data set with Liver microsome; in [2]) were 71% and 76%, respectively. Moreover, the half-life in data set [3] is 76.8 min. In [4], this compound registered a clearance of 4.69 mL/min/kg. The compound also showed an AUC in data set [5] of 16200 ng·h/mL. Further, the bioavailability in data set [6] amounted to 48%. Also, the inhibition in vivo at 3 mg/kg with Mus musculus [13] was 41%. The inhibition in vivo at 10 mg/kg with Mus musculus [9] was 27%. In the data set on Mus musculus [10], the inhibition in vivo at 30 mg/kg was 51%. For the same compound, the inhibition in vivo at 100 mg/kg in the data set on Mus musculus [11] was determined as 86%. The outcome in the data set with Mus musculus [12] was Active.
`CC(C)(C)c1ccc(S(=O)(=O)Nc2ccc(Cl)c3c2C(=O)N(Cc2ccc[n+]([O-])c2)C3=O)cc1` showed a solubility in data set [1] of 126 µM (≈ 63 µg/mL). Also, the Stability is recorded as 15% with Liver microsome and 8% in data set [2]. In data set [3], the half-life was 37.2 min. This compound had a clearance in data set [4] of 3.92 mL/min/kg. Moreover, in data set [5], the exposure (AUC) turned out to be 13900 ng·h/mL. The same compound yielded a bioavailability in [6] of 33%. The figures for the inhibition in vivo at 30 mg/kg with Mus musculus [14] and with Mus musculus [10] were 24% and 31%, respectively. Further, the inhibition in vivo at 10 mg/kg with Mus musculus [9] came out at 21%. Further, the inhibition in vivo at 100 mg/kg in the data set with Mus musculus [11] was 58%. The outcome in the data set on Mus musculus [12] was Active.
